Measured values as given in PMC9262120 (Chembiochem : a European journal of chemical biology, 2022).

Experiments:
TMV [1] = experiment: TMV–TBPT25-FITC ELISA; type: binding, Tobacco mosaic virus; conditions: varying TMV coated on plates; Figure S5
BSA = experiment: Off-target binding to blocking agent BSA; parameters: species or system bovine
CPMV = experiment: Cross-reactivity ELISA, CPMV; type: binding, cowpea mosaic virus; conditions: conclusion
Outline: (§1)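 Wells coated with 10 µg virus or VLP in 0.1 M bicarbonate, pH 8.6, overnight at 4 °C, then blocked with 5% BSA for 1 h at RT. 10^9 pfu phage in 5% BSA were added for 1 h, followed by 0.5% TBST washes. Detection used HRP anti-M13 (1:500, 1 h) and TMB for 10 min in the dark, read at 370 nm. Controls were empty M13KE phage and BSA-coated wells.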

TMGMV = experiment: Cross-reactivity ELISA, TMGMV; type: binding, tobacco mild green mosaic virus; conditions: conclusion
Outline: as §1

TMV [2] = experiment: ELISA with biotinylated peptide on streptavidin plates; type: binding, Tobacco mosaic virus; conditions: CPMV-specific vs TMV-specific biotinylated peptide, Figure S3
Outline: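 0.1 µg biotinylated peptide was bound to streptavidin-coated plates for 1 h at RT; control wells received 5% BSA without peptide. Plates were blocked with 5% BSA, then 10 µg TMV was added for 1 h. Detection used rabbit anti-TMV polyclonal (1:1000, 1 h), then HRP goat anti-rabbit (1:10,000, 1 h), then TMB for 5–10 min. Reactions were stopped with 2 M H₂SO₄ and read at 450 nm.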

[3] = target: T1, tobacco mild green mosaic virus particles (tobacco mild green mosaic virus, UniProt P03579 1-159); experiment: ELISA
T1 sequence: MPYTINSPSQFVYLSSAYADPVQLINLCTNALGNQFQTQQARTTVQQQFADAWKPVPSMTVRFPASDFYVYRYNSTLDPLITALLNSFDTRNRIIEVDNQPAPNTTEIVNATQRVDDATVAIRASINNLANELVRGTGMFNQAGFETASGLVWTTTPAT

Q: With “H2N-GHRCRGGVCYKKKGGGSK/FITC/-CO2H [TBPT25-FITC]” as the molecule, how does the “concentration dependence of binding” value (TMV [1]) read?
A: The value was “the more TMV coated onto the plates, the higher signal”.

Q: How did the “off-target binding to BSA” value (BSA) turn out when “H-GHRCRGGVCYKK-OH (cysteine pairing not given here) [TBPT25]” was run?
A: The value was “Some off-target binding”.

Q: What about the “off-target binding to CPMV” value (CPMV) of the same molecule?
A: Its value is “Some off-target binding”.

Q: And the “off-target binding to TMGMV” value (TMGMV)?
A: Its value is “Some off-target binding”.

Q: What about the “TMV binding, random peptide comparison” value (TMV [2]) of the same molecule?
A: Its value is “TMV binding to the TMV-specific TBPT25 was confirmed”.

B1: monoclonal phage T25 (M13 phage displaying [residues removed]) (designed binder)
peptide: GHRCRGGVCYKK
Q: With B1 as the molecule, how does the “fold less binding than to TMV” value [3] read?
A: The value was 1.2 fold.
